# How the values were obtained:
# [1] = molecular target: T1, Nitric oxide synthase 1 (Rattus norvegicus, UniProt P29476); experiment: Inhibitory activity against isomeric form of Neuronal nitric oxide synthase measured by citrulline assay
# Summary of the method: (§1)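 Rat brain cytosol as nNOS source. Incubated 20 min at ambient temperature with 10 μM purified L-[2,3-3H]arginine, 1 mM NADPH, 2 mM CaCl2 and varying inhibitor. Stopped with EGTA/EDTA/HEPES buffer, pH 5.5. [3H]citrulline separated on Dowex 50WX-8 (Na+) and counted by liquid scintillation. IC50 reported.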
# [2] = molecular target: T2, Nitric oxide synthase 3 (Bos taurus, UniProt P29473); experiment: Inhibitory activity of conversion of radiolabeled arginine to citrulline by isomeric form of nitric oxide synthase Endothelial nitric oxide synthase from cultured bovine aortic endothelial cells; format: cell-based, Endothelial cell
# T2 sequence (P29473 whole entry): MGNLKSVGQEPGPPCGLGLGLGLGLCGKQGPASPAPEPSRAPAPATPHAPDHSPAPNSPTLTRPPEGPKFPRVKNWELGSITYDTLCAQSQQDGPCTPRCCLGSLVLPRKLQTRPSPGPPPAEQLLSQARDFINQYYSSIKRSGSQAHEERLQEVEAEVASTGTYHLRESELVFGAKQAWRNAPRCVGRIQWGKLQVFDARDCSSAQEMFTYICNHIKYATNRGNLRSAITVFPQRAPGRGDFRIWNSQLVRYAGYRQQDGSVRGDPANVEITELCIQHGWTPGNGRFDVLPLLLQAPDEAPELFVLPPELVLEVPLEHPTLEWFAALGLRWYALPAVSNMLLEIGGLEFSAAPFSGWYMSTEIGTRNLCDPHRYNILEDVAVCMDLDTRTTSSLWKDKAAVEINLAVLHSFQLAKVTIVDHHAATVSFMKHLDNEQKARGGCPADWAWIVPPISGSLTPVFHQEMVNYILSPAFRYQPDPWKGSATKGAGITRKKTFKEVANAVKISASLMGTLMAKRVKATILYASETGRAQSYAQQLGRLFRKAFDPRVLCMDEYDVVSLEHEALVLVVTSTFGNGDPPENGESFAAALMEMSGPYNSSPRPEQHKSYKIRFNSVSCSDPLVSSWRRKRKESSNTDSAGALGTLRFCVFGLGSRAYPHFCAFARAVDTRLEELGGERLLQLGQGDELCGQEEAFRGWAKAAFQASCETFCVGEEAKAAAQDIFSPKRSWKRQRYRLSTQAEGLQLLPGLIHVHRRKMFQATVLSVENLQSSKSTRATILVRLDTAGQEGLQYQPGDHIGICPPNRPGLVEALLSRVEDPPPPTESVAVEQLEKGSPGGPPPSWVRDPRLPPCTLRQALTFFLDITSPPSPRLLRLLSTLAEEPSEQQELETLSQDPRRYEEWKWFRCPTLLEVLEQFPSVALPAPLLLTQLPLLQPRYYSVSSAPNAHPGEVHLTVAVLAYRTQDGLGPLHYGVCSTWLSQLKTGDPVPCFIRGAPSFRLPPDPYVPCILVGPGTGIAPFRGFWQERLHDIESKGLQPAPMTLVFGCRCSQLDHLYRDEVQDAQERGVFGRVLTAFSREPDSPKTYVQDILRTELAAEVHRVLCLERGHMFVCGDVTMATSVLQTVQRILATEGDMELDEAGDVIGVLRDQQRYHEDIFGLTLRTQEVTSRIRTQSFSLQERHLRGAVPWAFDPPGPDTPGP
# Summary of the method: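 eNOS taken from the CHAPS-solubilized particulate fraction of cultured bovine aortic endothelial cells. Incubated 20 min at ambient temperature with 10 μM L-[2,3-3H]arginine, 1 mM NADPH, 2 mM CaCl2 and graded inhibitor. Stopped at pH 5.5 with EGTA/EDTA; [3H]citrulline isolated on cation-exchange column and counted by scintillation. IC50.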
# [3] = molecular target: T3, Nitric oxide synthase, inducible (Mus musculus, UniProt P29477); experiment: Inhibition of radiolabeled arginine conversion to citrulline by isomeric form of Inducible nitric oxide synthase from mouse RAW 264.7 cells; format: cell-based
# T3 sequence (P29477 whole entry): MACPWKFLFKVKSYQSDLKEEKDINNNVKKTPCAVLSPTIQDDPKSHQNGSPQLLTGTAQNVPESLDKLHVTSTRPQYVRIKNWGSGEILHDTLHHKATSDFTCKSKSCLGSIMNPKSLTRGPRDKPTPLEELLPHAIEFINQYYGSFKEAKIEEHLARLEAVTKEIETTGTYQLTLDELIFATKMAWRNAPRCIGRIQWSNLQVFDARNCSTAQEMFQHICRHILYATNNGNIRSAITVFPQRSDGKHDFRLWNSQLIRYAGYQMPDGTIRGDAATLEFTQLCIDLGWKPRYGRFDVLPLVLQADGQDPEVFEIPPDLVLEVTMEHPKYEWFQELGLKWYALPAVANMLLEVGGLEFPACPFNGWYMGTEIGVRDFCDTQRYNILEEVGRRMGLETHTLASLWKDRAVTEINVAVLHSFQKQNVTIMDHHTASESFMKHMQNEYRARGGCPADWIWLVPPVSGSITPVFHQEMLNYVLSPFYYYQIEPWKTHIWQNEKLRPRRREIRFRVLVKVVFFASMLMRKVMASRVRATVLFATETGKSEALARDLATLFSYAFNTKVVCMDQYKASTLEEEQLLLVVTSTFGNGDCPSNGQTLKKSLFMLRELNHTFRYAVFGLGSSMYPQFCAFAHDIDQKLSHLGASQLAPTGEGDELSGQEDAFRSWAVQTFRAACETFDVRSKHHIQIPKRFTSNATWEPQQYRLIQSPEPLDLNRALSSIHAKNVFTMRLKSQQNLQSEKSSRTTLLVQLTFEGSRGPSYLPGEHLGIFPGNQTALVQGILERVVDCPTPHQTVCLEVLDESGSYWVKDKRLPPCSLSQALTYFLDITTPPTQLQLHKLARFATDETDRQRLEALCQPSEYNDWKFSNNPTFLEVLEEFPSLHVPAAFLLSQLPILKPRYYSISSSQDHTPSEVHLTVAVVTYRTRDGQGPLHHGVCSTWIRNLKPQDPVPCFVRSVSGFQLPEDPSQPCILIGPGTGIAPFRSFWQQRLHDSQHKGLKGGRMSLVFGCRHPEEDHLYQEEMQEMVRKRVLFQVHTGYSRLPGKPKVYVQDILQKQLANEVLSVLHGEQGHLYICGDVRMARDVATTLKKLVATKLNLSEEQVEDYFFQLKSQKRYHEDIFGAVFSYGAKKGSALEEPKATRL
# Summary of the method: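 Incubated 20 min at ambient temperature with 10 μM [3H]arginine, 1 mM NADPH, no Ca2+, and varying inhibitor. Stopped with EGTA/EDTA buffer, pH 5.5; [3H]citrulline separated on Dowex cation exchanger and counted by scintillation. IC50.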
# [4] = molecular target: T1, Nitric oxide synthase 1; experiment: Inhibition of arginine to citrulline conversion by Neuronal nitric oxide synthase from rat brain; summary of the method: as §1
# [5] = species on record: Rattus norvegicus; experiment: Inhibitory activity against N-methyl-D-aspartate (NMDA)-induced cyclic GMP accumulation in rat cerebellar slices; format: functional
# Summary of the method: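 Cerebellar slices (0.3 mm, coronal and sagittal) from 8–10-day-old rats, preincubated 105 min in Krebs buffer under 95% O2/5% CO2 at 37 °C, then equilibrated 15 min. Test compound added, followed by 500 μM NMDA for 3 min. Stopped with 50 mM sodium acetate and flash-frozen in liquid nitrogen; cGMP measured by radioimmunoassay after sonication.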
# [6] = species on record: Rattus norvegicus; experiment: Percent reversal of ACh-induced relaxation at 100 uM in rat thoracic aorta; format: functional
# [7] = species on record: Rattus norvegicus; experiment: Effective concentration for reversal of ACh-induced relaxation in rat thoracic aorta; format: functional
# Summary of the method: (§2)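 Male Sprague-Dawley rat (350–375 g) thoracic aortic rings, endothelium spared, held at 1.25 g resting tension in Krebs buffer (pH 7.4) with 5 μM indomethacin, 37 °C, 5% CO2 in O2. After 1 h equilibration: 1 μM phenylephrine precontraction, then 1 μM ACh relaxation to plateau. Cumulative inhibitor additions, each to plateau, give a concentration-response curve for reversal of the relaxation.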
# [8] = species on record: Rattus norvegicus; experiment: E max (%) calculated for reversal of ACh-induced relaxation in rat thoracic aorta; format: functional
# Summary of the method: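 Male Sprague-Dawley rat (350–375 g) thoracic aortic rings, endothelium preserved, held at 1.25 g resting tension at 37 °C in Krebs buffer (pH 7.4) containing 5 μM indomethacin, gassed with 5% CO2 in O2. After 1 h equilibration, rings were precontracted with 1 μM phenylephrine and relaxed with 1 μM ACh. Inhibitor was then added cumulatively, plateau between additions, to build a reversal concentration-response curve.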
# [9] = species on record: Rattus norvegicus; experiment: Reversal of ACh-induced relaxation in rat thoracic aorta; format: functional; summary of the method: as §2
# T1 sequence (P29476 whole entry): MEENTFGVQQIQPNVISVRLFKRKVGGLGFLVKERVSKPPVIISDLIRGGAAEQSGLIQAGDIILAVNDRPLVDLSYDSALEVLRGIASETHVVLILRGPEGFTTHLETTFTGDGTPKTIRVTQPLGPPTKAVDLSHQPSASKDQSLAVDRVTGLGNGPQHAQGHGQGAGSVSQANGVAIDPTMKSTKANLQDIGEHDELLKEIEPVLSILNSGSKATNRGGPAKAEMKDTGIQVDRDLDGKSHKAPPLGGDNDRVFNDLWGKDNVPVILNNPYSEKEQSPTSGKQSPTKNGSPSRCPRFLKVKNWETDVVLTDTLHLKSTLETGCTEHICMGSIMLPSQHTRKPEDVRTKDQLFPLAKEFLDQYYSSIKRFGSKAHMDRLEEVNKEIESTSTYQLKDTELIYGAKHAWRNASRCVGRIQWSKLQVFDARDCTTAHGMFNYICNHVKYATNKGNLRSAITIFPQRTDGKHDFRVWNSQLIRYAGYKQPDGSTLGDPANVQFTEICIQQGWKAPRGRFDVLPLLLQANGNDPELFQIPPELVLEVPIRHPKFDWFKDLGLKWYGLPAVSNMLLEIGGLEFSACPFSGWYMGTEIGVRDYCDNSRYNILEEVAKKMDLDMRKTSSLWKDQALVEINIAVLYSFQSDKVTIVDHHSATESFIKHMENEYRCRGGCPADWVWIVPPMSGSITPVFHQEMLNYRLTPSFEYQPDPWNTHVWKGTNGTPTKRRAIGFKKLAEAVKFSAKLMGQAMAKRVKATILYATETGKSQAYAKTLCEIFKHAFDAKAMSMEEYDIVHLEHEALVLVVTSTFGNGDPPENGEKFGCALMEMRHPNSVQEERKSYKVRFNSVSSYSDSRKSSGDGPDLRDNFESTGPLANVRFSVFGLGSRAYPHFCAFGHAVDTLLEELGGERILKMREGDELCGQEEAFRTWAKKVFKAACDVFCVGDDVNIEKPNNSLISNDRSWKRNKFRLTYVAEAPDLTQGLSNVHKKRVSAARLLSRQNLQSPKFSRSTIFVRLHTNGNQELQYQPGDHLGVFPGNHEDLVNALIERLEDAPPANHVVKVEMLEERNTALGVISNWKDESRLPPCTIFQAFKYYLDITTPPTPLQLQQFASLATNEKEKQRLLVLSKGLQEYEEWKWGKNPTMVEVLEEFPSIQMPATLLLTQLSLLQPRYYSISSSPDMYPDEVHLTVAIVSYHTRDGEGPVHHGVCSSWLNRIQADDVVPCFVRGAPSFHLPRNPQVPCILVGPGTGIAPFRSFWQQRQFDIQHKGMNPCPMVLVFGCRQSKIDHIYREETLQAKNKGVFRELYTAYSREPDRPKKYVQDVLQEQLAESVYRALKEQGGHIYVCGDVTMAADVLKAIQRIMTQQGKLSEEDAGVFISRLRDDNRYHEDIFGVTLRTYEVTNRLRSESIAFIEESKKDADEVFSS
SMILES,IC50 [1] [µM],IC50 [2] [µM],IC50 [3] [µM],IC50 [4] [µM],also measured
Cc1ccc([N+](=O)[O-])c(N)c1,70,–,–,–,–
Cc1ccc([N+](=O)[O-])c(NCCCCN)c1,–,20,9,2.5,–
N[C@@H](CCCNc1ccc([N+](=O)[O-])cc1[N+](=O)[O-])C(=O)O,100,–,–,–,–
Cc1ccc([N+](=O)[O-])c(OCCC[C@H](N)C(=O)O)c1,–,10,80,4,–
Cc1ccc([N+](=O)[O-])c(NCCC[C@H](N)C(=O)O)c1,–,5,11,2.5,IC50 [5]: 33 µM; Emax at 100 µM [6]: 41%
CNC(=N)NCCC[C@H](N)C(=O)O [TILARGININE],–,–,–,–,EC50 [7]: 14 µM; IC50 [5]: 3 µM; Emax [8]: 119%
N[C@@H](CCCNc1ccc(C(=O)O)cc1[N+](=O)[O-])C(=O)O,> 100,–,> 100,–,–
Cc1ccc([N+](=O)[O-])c(NCCC[C@H](N)CO)c1,–,40,5,3,EC50 [7]: 17 µM; Emax [9]: 106%
N[C@@H](CCCNc1ccccc1[N+](=O)[O-])C(=O)O,100,100,> 100,–,–
Cc1ccc([N+](=O)[O-])c(SCCC[C@H](N)C(=O)O)c1,–,9,4,5,IC50 [5]: 37 µM
N=C(NCCC[C@H](N)C(=O)O)N[N+](=O)[O-] [NITROARGININE],–,–,14,–,EC50 [7]: 3 µM; IC50 [5]: 0.2 µM; Emax [8]: 138%
Cc1ccc(NCCC[C@H](N)C(=O)O)c([N+](=O)[O-])c1,> 100,–,> 100,–,–
Cc1cccc(SCCC[C@H](N)C(=O)O)c1,–,–,> 100,> 100,–
N[C@@H](CCCNc1ccc(F)cc1[N+](=O)[O-])C(=O)O,> 100,> 100,> 100,–,–
Cc1cccc(NCCC[C@H](N)C(=O)O)c1,–,–,> 100,> 100,–
N[C@@H](CCCNc1c([N+](=O)[O-])cccc1[N+](=O)[O-])C(=O)O,30,60,–,–,–
N[C@@H](CCCNc1ccc(C(F)(F)F)cc1[N+](=O)[O-])C(=O)O,> 100,–,> 100,–,–
Cc1ccc([N+](=O)[O-])c(NCC[C@H](N)C(=O)O)c1,–,–,> 100,> 100,–
N[C@@H](CCCNc1cc(O)ccc1[N+](=O)[O-])C(=O)O,–,–,> 100,> 100,–

# Source: ChEMBL document CHEMBL1131579, “Nitroaromatic amino acids as inhibitors of neuronal nitric oxide synthase” (J Med Chem, 1998)
